Measured values reported in ChEMBL document CHEMBL1135654, “Antitumor agents. 1. Synthesis, biological evaluation, and molecular modeling of 5H-pyrido[3,2-a]phenoxazin-5-one, a compound with potent antiproliferative activity” (J Med Chem, 2002).
Starred links: 1 amine or outer side, 2 acyl side, 3 side chain; linkers in the order of their positions; H or OH if unused. Positions of bridges follow the written chain, without caps; N, C: chain ends. Non-standard residues stand in square brackets, D forms with d. Residues, ends and D or L forms follow the SMILES beside them. Chains are numbered I, II in the order given. Actinocin(1to9) = Cc1c2oc3c(C)ccc(C(=O)[*:2])c3nc-2c(C(=O)[*:1])c(N)c1=O; NMeV = CN[C@H](C(=O)O)C(C)C; Sar = CNCC(=O)O

Experiments:
[1] = test system: CCRF-SB; experiment: Compound concentration required to reduce the cell proliferation of human acute B-lymphoblastic leukemia CCRF-SB cells by 50%, using MTT method; format: functional, cell-based
Method in brief: (§1)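 Leukemia/lymphoma cells in exponential growth resuspended at 1 × 10^5 cells/mL in RPMI 1640 (10% FCS, antibiotics) with serial dilutions of drug (DMSO stock 200 µM diluted in medium). Viability by MTT after 96 h at 37 °C, 5% CO2. Growth expressed as % of untreated controls; IC50 by linear regression. Controls underwent ≥3 rounds of multiplication. Mean of three independent determinations.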

[2] = test system: CCRF-CEM; experiment: Compound concentration required to reduce the cell proliferation of human acute T-lymphoblastic leukemia CCRF-CEM cells by 50%, using MTT method; format: functional, cell-based; method in brief: as §1
[3] = test system: HeLa; experiment: Compound concentration required to reduce the cell proliferation of cervix carcinoma Hela cells by 50%, using MTT method; format: functional, cell-based; details: Homo sapiens
Method in brief: (§2)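 Solid-tumor cells in exponential growth seeded at 5 × 10^4 cells/mL in their own medium with 10% FCS, allowed to adhere 16 h, then serially diluted drug added (DMSO stock 200 µM diluted in medium). MTT viability read 4 days later, 37 °C, 5% CO2. IC50 by linear regression from % of untreated control growth. Three independent determinations.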

[4] = test system: HEp-2; experiment: Compound concentration required to reduce the cell proliferation of larynx carcinoma cells by 50%, using MTT method; format: functional, cell-based; details: Homo sapiens; method in brief: as §2
[5] = test system: MT4; experiment: Compound concentration required to reduce the cell proliferation of human CD4+T cells by 50%, using MTT method; format: functional, cell-based; method in brief: as §1
[6] = test system: 5637; experiment: Antitumor activity against human bladder carcinoma 5637 cells; format: functional, cell-based; method in brief: as §2
[7] = test system: ACHN; experiment: Antitumor activity against human renal adenocarcinoma ACHN cells; format: functional, cell-based; method in brief: as §2
[8] = test system: CCRF-SB; experiment: Antitumor activity against human acute B-lymphoblastic leukemia CCRF-SB cells; format: functional, cell-based; method in brief: as §1
[9] = test system: CCRF-CEM; experiment: Antitumor activity against human acute T-lymphoblastic leukemia CCRF-CEM cells; format: functional, cell-based; method in brief: as §1
[10] = test system: CRL-7065 cell line; experiment: Antitumor activity against human foreskin fibroblasts CRL7065 cells; format: functional, cell-based; method in brief: as §2
[11] = test system: C8166; experiment: Antitumor activity against […] human acute T-lymphoblastic leukemia C8166 cells; format: functional, cell-based; method in brief: as §1
[12] = test system: DU-145; experiment: Antitumor activity against human prostate carcinoma DU145 cells; format: functional, cell-based; method in brief: as §2
[13] = test system: G-361; experiment: Antitumor activity against human skin melanoma G-361 cells; format: functional, cell-based; method in brief: as §2
[14] = test system: HeLa; experiment: Antitumor activity against cervix carcinoma Hela cells; format: functional, cell-based; details: Homo sapiens; method in brief: as §2
[15] = test system: HEp-2; experiment: Antitumor activity against larynx carcinoma Hep-2 cells; format: functional, cell-based; details: Homo sapiens; method in brief: as §2
[16] = test system: HT-29; experiment: Antitumor activity against human colon adenocarcinoma HT-29 cells; format: functional, cell-based; method in brief: as §2
[17] = test system: HepG2; experiment: Antitumor activity against human hepatocellular carcinoma HepG2 cells; format: functional, cell-based; method in brief: as §2
[18] = test system: IMR-32; experiment: Antitumor activity against human neuroblastoma IMR32 cells; format: functional, cell-based; method in brief: as §2
[19] = test system: MT4; experiment: Antitumor activity against human CD4+T cells expressing the TAT gene of HTLV-1 MT-4 cells; format: functional, cell-based; method in brief: as §1
[20] = test system: MOLT-4; experiment: Antitumor activity against human acute T-lymphoblastic leukemia MOLT-4 cells; format: functional, cell-based
[21] = test system: MT4; experiment: Antitumor activity against […] human acute T-lymphoblastic leukemia MT-4 cells; format: functional, cell-based; method in brief: as §1
[22] = test system: MCF7; experiment: Antitumor activity against human breast adenocarcinoma MCF-7 cells; format: functional, cell-based; method in brief: as §2
[23] = test system: Raji; experiment: Antitumor activity against human Burkitt lym phoma Raji cells; format: functional, cell-based; method in brief: as §1
[24] = test system: SK-MEL-28; experiment: Antitumor activity against human skin melanoma […] cells; format: functional, cell-based; method in brief: as §2
[25] = test system: SK-MES-1; experiment: Antitumor activity against human lung squamous carcinoma SK-MES-1 cells; format: functional, cell-based; method in brief: as §2
[26] = test system: WIL2-NS; experiment: Antitumor activity against human splenic B-lympho blastoid Wil2-NS cells; format: functional, cell-based; method in brief: as §1
[27] = Compound concentration required to reduce the cell proliferation of Wild type and Drug- resistant human nasopharyngeal carcinoma KB cells by 50%; format: functional, cell-based
Method in brief: (§3)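 Cells seeded at 5 × 10^4 cells/mL, adhered 16 h, exposed to serial drug dilutions; MTT after 4 days. IC50 by linear regression versus untreated controls; mean ± SD of three independent determinations.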

[28] = Compound concentration required to reduce the cell proliferation of Wild type and drug-resistant KB subclones passaged in the presence of etoposide 7 uM by 50%; format: functional; details: Homo sapiens; method in brief: as §3
[29] = Compound concentration required to reduce the cell proliferation of Wild type and Drug- resistant KB subclones passaged in the presence of doxorubicin 0.09 uM by 50%; format: functional; details: Homo sapiens; method in brief: as §3
[30] = Effect on the proliferation Wild -type and Drug- resistant KB subclones passaged in the presence of vincristine 0.02 uM; format: functional, Homo sapiens; method in brief: as §3
[31] = (§4) Cytotoxicity for Peripheral blood Lymphocytes; format: functional; details: Homo sapiens
Method in brief: (§5)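 Human PBL from HIV-negative donors, isolated on Ficoll-Hypaque. Resting cells (1 × 10^6/mL) exposed up to 3 days to serial drug dilutions, washed, PHA-stimulated 24 h, diluted to 1 × 10^5/mL with PHA and IL-2, viability read after 6 days at 37 °C. Alternatively, PBL stimulated with PHA (2.5 µg/mL) 24 h, then grown with PHA, IL-2 (50 U/mL) and drug, and viable cells counted at day 6. Mean ± SD, three experiments.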

[32] = as §4; format: functional; details: Homo sapiens; method in brief: as §5; remark: listed apart in the source
[33] = test system: Panel leukemia (Carcinoma cell lines); experiment: Cytotoxicity for lymphoblastoid cell lines; format: functional; details: Homo sapiens
[34] = test system: WIL2-NS; experiment: Anti tumor activity against human splenic B-lympho blastoid Wil2-NS cells; format: functional, cell-based; method in brief: as §1
[35] = test system: CCRF-SB; experiment: Compound concentration required to reduce the cell proliferation of human acute B-lymphoblastic leukemia CCRF-SB cells by 50%, using MTT method.; format: functional, cell-based; method in brief: as §1
[36] = test system: CCRF-CEM; experiment: Compound concentration required to reduce the cell proliferation of human acute T-lymphoblastic leukemia CCRF-CEM cells by 50%, using MTT method.; format: functional, cell-based; method in brief: as §1
[37] = test system: HeLa; experiment: Compound concentration required to reduce the cell proliferation of cervix carcinoma Hela cells by 50%, using MTT method.; format: functional, cell-based; details: Homo sapiens; method in brief: as §2
[38] = test system: HEp-2; experiment: Compound concentration required to reduce the cell proliferation of larynx carcinoma cells by 50%, using MTT method.; format: functional, cell-based; details: Homo sapiens; method in brief: as §2
[39] = test system: MT4; experiment: Compound concentration required to reduce the cell proliferation of human CD4+T cells by 50%, using MTT method.; format: functional, cell-based; method in brief: as §1
[40] = Effect on the proliferation Wild -type and Drug- resistant KB subclones passaged uM; format: functional, Homo sapiens; method in brief: as §3

| SMILES | IC50 [6] | IC50 [7] | IC50 [8] | IC50 [9] | IC50 [10] | IC50 [11] | IC50 [12] | IC50 [13] | IC50 [14] | IC50 [15] | IC50 [16] | IC50 [17] | IC50 [18] | IC50 [19] | IC50 [20] | IC50 [21] | IC50 [22] | IC50 [23] | IC50 [24] | IC50 [25] | further results |
| --- | --- | --- | --- | --- | --- | --- | --- | --- | --- | --- | --- | --- | --- | --- | --- | --- | --- | --- | --- | --- | --- |
| Nc1cc2nc3ccccc3oc-2cc1=O | – | – | – | – | – | – | – | – | – | – | – | – | – | – | – | – | – | – | – | – | IC50 [1]: 1000 nM; IC50 [2]: 2000 nM; IC50 [3]: 2700 nM; IC50 [4]: 1800 nM; IC50 [5]: 1200 nM |
| O=c1cc2sc3ccccc3nc-2c2cccnc12 | 150 nM | 1920 nM | 80 nM | 70 nM | 810 nM | 410 nM | 610 nM | 220 nM | 600 nM | 100 nM | 10000 nM | 110 nM | 530 nM | 80 nM | 140 nM | 80 nM | 650 nM | 30 nM | 810 nM | 800 nM | IC50 [26]: 150 nM |
| O=c1cc2oc3ccccc3nc-2c2cccnc12 | 10 nM | 10 nM | 9 nM | 10 nM | 500 nM | 100 nM | 40 nM | 10 nM | 200 nM | 40 nM | 250 nM | 50 nM | 10 nM | 10 nM | 40 nM | 10 nM | 230 nM | 40 nM | 210 nM | 40 nM | IC50 [27]: 100 nM; IC50 [28]: 20 nM; IC50 [29]: 40 nM; IC50 [30]: 60 nM; CC50 [31]: 5000 nM; CC50 [32]: 30 nM; CC50 [33]: 40 nM; IC50 [34]: 50 nM |
| CC(=O)c1c2nc3c(C(C)=O)cccc3oc-2cc(=O)c1N | – | – | – | – | – | – | – | – | – | – | – | – | – | – | – | – | – | – | – | – | IC50 [35]: 500 nM; IC50 [36]: 900 nM; IC50 [37]: 2000 nM; IC50 [38]: 1500 nM; IC50 [39]: 1800 nM |
| Cc1c2oc3c(C)ccc(C(=O)N[C@@H]4C(=O)N[C@H](C(C)C)C(=O)N5CCC[C@H]5C(=O)N(C)CC(=O)N(C)[C@@H](C(C)C)C(=O)O[C@@H]4C)c3nc-2c(C(=O)N[C@@H]2C(=O)N[C@H](C(C)C)C(=O)N3CCC[C@H]3C(=O)N(C)CC(=O)N(C)[C@@H](C(C)C)C(=O)O[C@@H]2C)c(N)c1=O [DACTINOMYCIN] (I: T[dV]P[Sar][NMeV] / II: T[dV]P[Sar][NMeV]; ester I:1-I:C, II:1-II:C; linker I:N-II:N via Actinocin(1to9)) | 3 nM | 5 nM | 2 nM | 1 nM | 7 nM | 0.8 nM | 8 nM | 1 nM | 8 nM | 4 nM | 6 nM | 10 nM | – | 1 nM | 1 nM | 1 nM | 6 nM | 2 nM | 2 nM | 4 nM | IC50 [27]: 5 nM; IC50 [28]: 200 nM; IC50 [29]: 200 nM; IC50 [40]: 50 nM; CC50 [31]: 2 nM; CC50 [32]: 5 nM; CC50 [33]: 3 nM; IC50 [34]: 3 nM |
